Results as given in ChEMBL document CHEMBL3244103, “Modifications of primiaquine as antimalarials. 2. 5-Phenylthio and 5-anilino derivatives of primaquine” (J Med Chem, 1978).
Active and inactive are the calls of the source. The rule behind the calls is not given here.

Tests used:
[1] = tested on: Plasmodium cynomolgi; assay: Antimalarial activity against Plasmodium cynomolgi infected in rhesus monkey at 0.5 mg/kg; assay type: functional, organism-based; parameters: dose 0.5 mg/kg
In short: (§1)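 Radical curative test in rhesus monkeys infected with P. cynomolgi, with compounds given at 0.5, 1 or 10 mg/kg. The read-out is either cures per number of animals treated or the day of relapse for animals not cured.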

[2] = tested on: Plasmodium cynomolgi; assay: Antimalarial activity against Plasmodium cynomolgi infected in rhesus monkey at 10 mg/kg; assay type: functional, organism-based; parameters: dose 10 mg/kg; in short: as §1
[3] = tested on: Plasmodium berghei; assay: Antimalarial activity against Plasmodium berghei infected in mouse at 320 to 640 mg/kg
[4] = species on record: Mus musculus; assay: Toxicity in mouse; conditions: in vivo
[5] = tested on: Plasmodium cynomolgi; assay: Antimalarial activity against Plasmodium cynomolgi infected in rhesus monkey at 1 mg/kg; assay type: functional, organism-based; parameters: dose 1 mg/kg; in short: as §1
[6] = tested on: Rhesus monkey; assay: Toxicity in rhesus monkey at 160 mg/kg; assay type: organism-based, Macaca mulatta; parameters: dose 160 mg/kg; conditions: in vivo

Row | Compound | Activity [2] | also measured
1 | COc1cc(NC(C)CCCN)c2ncccc2c1Sc1ccc(Cl)cc1 (stereo unspecified) | Active | Activity [1]: inactive
2 | COc1cc(NC(C)CCCN)c2ncccc2c1Sc1cccc(Cl)c1 (stereo unspecified) | Active | 
3 | COc1cc(NC(C)CCCN)c2ncccc2c1Sc1ccc(Cl)c(Cl)c1 (stereo unspecified) | Active | 
4 | COc1cc(NC(C)CCCN)c2ncccc2c1Sc1ccc2ccccc2c1 (stereo unspecified) | Active | 
5 | COc1ccc(Sc2c(OC)cc(NC(C)CCCN)c3ncccc23)cc1.O=C(O)CC(O)(CC(=O)O)C(=O)O (stereo unspecified) |  | Activity [3]: Active; Activity [4]: Non-toxic
6 | COc1cc(NC(C)CCCN)c2ncccc2c1Sc1ccccc1Cl (stereo unspecified) | Active | 
7 | COc1cc(NC(C)CCCN)c2ncccc2c1Sc1cc(Cl)ccc1Cl (stereo unspecified) | Active | 
8 | COc1cc(NC(C)CCCN)c2ncccc2c1Sc1cccc(C(F)(F)F)c1 (stereo unspecified) |  | Activity [5]: Active
9 | COc1cc(NC(C)CCCN)c2ncccc2c1.O=P(O)(O)O.O=P(O)(O)O (stereo unspecified) [PRIMAQUINE PHOSPHATE] |  | Activity [6]: Toxic
